In brackets after ≈: the same amount, converted by molar mass. Structures can show the parent of a compound that is named as a salt.
Key:
[1] = tested on: Tobacco mosaic virus; test: Antiviral activity against Tobacco mosaic virus (TMV) inoculated on fresh tobacco leaves followed by dipping into compound solution at 5 ug/mL for 20 min and measured 72 hr post compound treatment by half-leaf method; format: functional
In short: (§1)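 Half-leaf method. Fresh tobacco leaves at the 5-6 growth stage were inoculated by juice-leaf rubbing with TMV at 5.88 × 10-2 μg/mL. Leaves were cut into halves along the main vein. Each half was immersed for 20 min in compound solution or in double-distilled water, then cultured at 25 °C for 72 h. Each concentration was run at least three times.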

[2] = tested on: Tobacco mosaic virus; test: Antiviral activity against Tobacco mosaic virus (TMV) pre-treated with 100 ug/mL compound for 30 min followed by inoculation on left side of Nicotiana tabacum leaves assessed as virus inactivation effect measured 3 to 4 days post viral infection; format: functional
In short: (§2)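 TMV was mixed with an equal volume of compound solution for 30 min, then inoculated on the left half of N. tabacum L. leaves. A solvent-plus-virus mixture was inoculated on the right half as control. Local lesions were counted 3-4 days after inoculation. Each compound was run in three replicates.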

[3] = tested on: Tobacco mosaic virus; test: Antiviral activity against Tobacco mosaic virus (TMV) inoculated on 100 ug/mL compound smeared Nicotiana tabacum leaves assessed as protective effect against viral infection measured 3 to 4 days post viral infection; format: functional
In short: (§3)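 N. tabacum L. leaves of the same age were used. Compound solution was smeared on the left half and solvent control on the right half. Leaves were inoculated with TMV 12 h later.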

[4] = tested on: Tobacco mosaic virus; test: Antiviral activity against Tobacco mosaic virus (TMV) inoculated on fresh tobacco leaves followed by dipping into compound solution for 20 min and measured 72 hr post compound treatment by half-leaf method; format: functional, organism-based; in short: as §1
[5] = tested on: Tobacco mosaic virus; test: Antiviral activity against Tobacco mosaic virus (TMV) inoculated on whole Nicotiana tabacum leaves followed by smearing with 100 ug/mL compound solution on left side of leaves assessed as viral infection curative effect measured 3 to 4 days post viral infection; format: functional
In short: (§4)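 Whole growing N. tabacum L. leaves of the same age were dip-inoculated with TMV at 6.0 × 10-3 mg/mL.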

[6] = tested on: Tobacco mosaic virus; test: Antiviral activity against Tobacco mosaic virus (TMV) inoculated on fresh tobacco leaves followed by dipping into compound solution at 25 ug/mL for 20 min and measured 72 hr post compound treatment by half-leaf method; format: functional; in short: as §1
[7] = tested on: Tobacco mosaic virus; test: Antiviral activity against Tobacco mosaic virus (TMV) inoculated on fresh tobacco leaves followed by dipping into compound solution at 50 ug/mL for 20 min and measured 72 hr post compound treatment by half-leaf method; format: functional; in short: as §1
[8] = tested on: Tobacco mosaic virus; test: Antiviral activity against Tobacco mosaic virus (TMV) inoculated on fresh tobacco leaves followed by dipping into compound solution at 100 ug/mL for 20 min and measured 72 hr post compound treatment by half-leaf method; format: functional; in short: as §1
[9] = tested on: Tobacco mosaic virus; test: Antiviral activity against Tobacco mosaic virus (TMV) inoculated on fresh tobacco leaves followed by dipping into compound solution at 40 ug/mL for 20 min and measured 72 hr post compound treatment by half-leaf method; format: functional; conditions: for inhibition at 40 µg/mL: Tobacco mosaic virus; in short: as §1
[10] = tested on: Tobacco mosaic virus; test: Antiviral activity against Tobacco mosaic virus (TMV) pre-treated with 500 ug/mL compound for 30 min followed by inoculation on left side of Nicotiana tabacum leaves assessed as virus inactivation effect measured 3 to 4 days post viral infection; format: functional; in short: as §2
[11] = tested on: Tobacco mosaic virus; test: Antiviral activity against Tobacco mosaic virus (TMV) inoculated on fresh tobacco leaves followed by dipping into compound solution at 250 ug/mL for 20 min and measured 72 hr post compound treatment by half-leaf method; format: functional; in short: as §1
[12] = tested on: Tobacco mosaic virus; test: Antiviral activity against Tobacco mosaic virus (TMV) inoculated on 500 ug/mL compound smeared Nicotiana tabacum leaves assessed as protective effect against viral infection measured 3 to 4 days post viral infection; format: functional; in short: as §3
[13] = tested on: Tobacco mosaic virus; test: Antiviral activity against Tobacco mosaic virus (TMV) inoculated on fresh tobacco leaves followed by dipping into compound solution at 125 ug/mL for 20 min and measured 72 hr post compound treatment by half-leaf method; format: functional; in short: as §1
[14] = tested on: Tobacco mosaic virus; test: Antiviral activity against Tobacco mosaic virus (TMV) inoculated on whole Nicotiana tabacum leaves followed by smearing with 500 ug/mL compound solution on left side of leaves assessed as viral infection curative effect measured 3 to 4 days post viral infection; format: functional; in short: as §4
[15] = tested on: Tobacco mosaic virus; test: Antiviral activity against Tobacco mosaic virus (TMV) inoculated on fresh tobacco leaves followed by dipping into compound solution at 500 ug/mL for 20 min and measured 72 hr post compound treatment by half-leaf method; format: functional; in short: as §1

| SMILES | inhibition at 5 µg/mL [1] | Activity [2] | Activity [3] | EC50 [4] | Activity [5] | inhibition at 25 µg/mL [6] | inhibition at 50 µg/mL [7] | inhibition at 100 µg/mL [8] | inhibition (INH) [9] | inhibition at 40 µg/mL [9] | Activity [10] | inhibition at 250 µg/mL [11] | Activity [12] | inhibition at 125 µg/mL [13] | Activity [14] | inhibition at 500 µg/mL [15] |
| --- | --- | --- | --- | --- | --- | --- | --- | --- | --- | --- | --- | --- | --- | --- | --- | --- |
| CC1(C)C2CC[C@]1(S(=O)(=O)O)C(=O)C2.COc1cc2c3c(c4cc(OC)c(OC)cc4c2cc1OC)CN1CCCC1C3 (stereo unspecified) | 32.3% | 55.6% | 47.7% | 23.6 µg/mL | 65.5% | 42.4% | 60.6% | 73.9% | – | – | – | – | – | – | – | – |
| COc1cc(/C=C/C(=O)O)ccc1O.COc1cc2c3c(c4cc(OC)c(OC)cc4c2cc1OC)CN1CCCC1C3 (stereo unspecified) | 15.7% | 51.1% | 45.5% | 40.3 µg/mL | 13.8% | 18.5% | 68.5% | 72.2% | – | – | – | – | – | – | – | – |
| COc1cc2c3c(c4cc(OC)c(OC)cc4c2cc1OC)CN1CCCC1C3.O=C(O)CC(O)(CC(=O)O)C(=O)O (stereo unspecified) | – | – | – | – | – | – | – | – | 65.2% | – | – | – | – | – | – | – |
| COc1cc2c3c(c4cc(OC)c(OC)cc4c2cc1OC)CN1CCCC1C3.O=C(O)c1cc(S(=O)(=O)O)ccc1O (stereo unspecified) | 15.6% | 42.2% | 38.6% | 21.3 µg/mL | 62.1% | 35.7% | 79.9% | 92.8% | – | – | – | – | – | – | – | – |
| COc1ccc2c3c(c4cc(OC)c(OC)cc4c2c1)CC1CCCN1C3 (racemic) [(+/-)-ANTOFINE] | 56.7% | 66.3% | 26.7% | < 25 µg/mL | 54.4% | 68.8% | 69.7% | 80.7% | – | – | – | – | – | – | – | – |
| COc1ccc2c3c(c4cc(OC)c(OC)cc4c2c1)CN1CCCC1C3 (racemic) [(+/-)-DEOXYTYLOPHORININE] | – | 67.4% | 60% | < 25 µg/mL | 26.1% | 65% | 66.7% | 75% | – | 79.2% | – | – | – | – | – | – |
| CNCC(=O)N[C@@H](CO)C(=O)N[C@H]1[C@H](O)[C@@H](O)[C@H](n2ccc(N)nc2=O)O[C@@H]1C(N)=O [NINGNANMYCIN] | – | – | – | 440 µg/mL (≈ 992 µM) | – | 28.2% | – | – | – | – | 50.5% | 42.1% | 51.3% | 27% | 23% | 59.3% |
| COc1cc2c3c(c4cc(OC)c(OC)cc4c2cc1OC)CN1CCCC1C3 (stereo unspecified) [TYLOPHORINE 2-HYDROXYSUCCINIC ACID SALT] | – | – | – | – | – | – | – | – | – | 69.1% | – | – | – | – | – | – |
| COc1cc2c3c(c4cc(OC)c(OC)cc4c2cc1OC)CN1CCCC1C3.Nc1ccc(S(=O)(=O)O)cc1 (stereo unspecified) [TYLOPHORINE P-AMINOBENZENESULFONIC ACID SALT] | 31.4% | 75.6% | 38.6% | 14.3 µg/mL | 34.5% | 58.8% | 74.3% | 80.9% | – | – | – | – | – | – | – | – |
| COc1cc2c3c(c4cc(OC)c(OC)cc4c2cc1OC)CN1CCCC1C3.O=C(O)c1ccc(O)cc1 (stereo unspecified) [TYLOPHORINE P-HYDROXYBENZOIC ACID SALT] | 50% | 60.9% | 54.9% | 7.7 µg/mL | 42.9% | 54.7% | 70% | 84.9% | – | – | – | – | – | – | – | – |
